Experimental data published in paper PMC7114156 (Antiviral Research, 2009).
Entries after “also recorded” stand apart in the source; their conditions may differ. Marks after values point to notes of the source that are not given here.

Assays:
W12 cells = test: mRNA measurement by RT-qPCR in W12 cells; assay type: cell-based, human
How it was run: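 RNA was taken 0, 24 and 48 h after adding test compound; W12 cells were grown in 75 cm² flasks and washed in chilled PBS. 546 Pathway Set genes were run in quadruplicate by RT-qPCR: 10 μl reactions, primers 900 nM, probes 100 nM final. Ct was normalised to GAPDH, with dCt = Ct(control) − Ct(treated) and a two-sided t-test. Fold change was F = 2^dCt where p ≤ 0.05.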

primary cells = test: Growth of primary cells; assay type: cell-based, human; details: at concentrations below 1 μM
Molt4 = test: Growth of Molt4, MTS; assay type: cell-based, human
How it was run: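 Cells were plated in 96-well plates in medium holding serial dilutions of test compound, 1 nM to 10 μM, with DMSO ≤1% (v/v) final. Growth was read by MTS after 72 h at 37 °C: 2 h with reagent plus phenazine methosulfate, then A490. K and Imax came from a fit to a modified Hill equation. Vero cells are African Green monkey.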

[1] = Growth of resting PBMC, MTS; assay type: cell-based; details: human, resting PBMCs
episomal HPV-16 DNA = test: Hybrid capture assay for HPV16 DNA in W12-20850 cells; assay type: cell-based
How it was run: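 W12-20850 cells seeded at 7.5 × 10^3/well onto compound (100 to 0.001 μM), 4 days at 37 °C, 5% CO2. MTS growth read, then same cells lysed in 0.2N NaOH/1% Igepal. Episomal HPV-16 DNA measured by hybrid capture: 90 °C 6.5 min, 42 °C overnight, anti-digoxigenin HRP, chemiluminescence. HPV DNA/MTS ratio expressed as % of untreated control. Fit to modified Hill equation.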

[2] = Growth of uninfected HFF cells; assay type: cell-based, human; details: human, HFF cells (fibroblasts)
HFF cells = test: Growth of uninfected HFF cells; assay type: cell-based, human
[3] = Bone marrow toxicity assay, granulocyte/macrophage progenitors; assay type: cell-based; details: human, granulocyte/macrophage bone marrow progenitor cells
[4] = W12 cells, 100 nM, 24 h, not significantly different from 1
[5] = W12 cells, 100 nM, 48 h, not significantly different from 1

O=C(N[C@@H]1CCCc2c1[nH]c1ccc(Cl)cc21)c1ccccn1 [GSK983, N-[(1R)-6-Chloro-2,3,4,9-tetrahydro-1H-carbazol-1-yl]-2-pyridinecarboxamide]
Fold increase due to GSK983, DCN mRNA (W12 cells; W12 cells, 100 nM, 24 h): 2.3 fold | Fold increase due to GSK983, DMPK mRNA (W12 cells; W12 cells, 100 nM, 24 h): 2.9 fold | Fold increase due to GSK983, FMOD mRNA (W12 cells; W12 cells, 100 nM, 24 h): 1.7 fold | Fold increase due to GSK983, IFI6 mRNA (W12 cells; W12 cells, 100 nM, 24 h): 2.3 fold | Fold increase due to GSK983, IFI16 mRNA (W12 cells; W12 cells, 100 nM, 24 h): 1.3 fold | Fold increase due to GSK983, IFI44 mRNA (W12 cells; W12 cells, 100 nM, 24 h): 2.9 fold | Fold increase due to GSK983, IFIT1 mRNA (W12 cells; W12 cells, 100 nM, 24 h): 5.5 fold | Fold increase due to GSK983, IL6 mRNA (W12 cells; W12 cells, 100 nM, 24 h): 3.8 fold | Fold increase due to GSK983, IL8 mRNA (W12 cells; W12 cells, 100 nM, 24 h): 2.1 fold | Fold increase due to GSK983, IRF3 mRNA (W12 cells; W12 cells, 100 nM, 24 h): 1.5 fold | Fold increase due to GSK983, IRF9 mRNA (W12 cells; W12 cells, 100 nM, 24 h): 1.6 fold | Fold increase due to GSK983, ISG15 mRNA (W12 cells; W12 cells, 100 nM, 24 h): 4.3 fold | Fold increase due to GSK983, LRP1 mRNA (W12 cells; W12 cells, 100 nM, 24 h): 3.7 fold | Fold increase due to GSK983, NR1H3 mRNA (W12 cells; W12 cells, 100 nM, 24 h): 6.8 fold | Fold increase due to GSK983, OAS1 mRNA (W12 cells; W12 cells, 100 nM, 24 h): 2.2 fold | Fold increase due to GSK983, OAS2 mRNA (W12 cells; W12 cells, 100 nM, 24 h): 1.9 fold | Fold increase due to GSK983, OASL mRNA (W12 cells; W12 cells, 100 nM, 24 h): 6.7 fold | Fold increase due to GSK983, TLR5 mRNA (W12 cells; W12 cells, 100 nM, 24 h): 2.4 fold | Fold increase due to GSK983, TNFSF10 mRNA (W12 cells; W12 cells, 100 nM, 24 h): 4.3 fold | Fold increase due to GSK983, ERN2 mRNA (W12 cells; [4]): 1.7 ^b fold | Fold increase due to GSK983, LIFR mRNA (W12 cells; [4]): 1.3 ^b fold | Fold increase due to GSK983, SNAP25 mRNA (W12 cells; [4]): 1.7 ^b fold | Fold increase due to GSK983, CCL5 mRNA (W12 cells; W12 cells, 100 nM, 48 h): 47.4 fold | Fold increase due to GSK983, CEL mRNA (W12 cells; W12 cells, 100 nM, 48 h): 10.6 fold | Fold increase due to GSK983, COL10A1 mRNA (W12 cells; W12 cells, 100 nM, 48 h): 2.4 fold | Fold increase due to GSK983, CPT1B mRNA (W12 cells; W12 cells, 100 nM, 48 h): 6.4 fold | Fold increase due to GSK983, CSF2 mRNA (W12 cells; W12 cells, 100 nM, 48 h): 4.9 fold | Fold increase due to GSK983, DCN mRNA (W12 cells; W12 cells, 100 nM, 48 h): 15.4 fold | Fold increase due to GSK983, DMPK mRNA (W12 cells; W12 cells, 100 nM, 48 h): 4.1 fold | Fold increase due to GSK983, ERN2 mRNA (W12 cells; W12 cells, 100 nM, 48 h): 2.8 fold | Fold increase due to GSK983, FMOD mRNA (W12 cells; W12 cells, 100 nM, 48 h): 2.5 fold | Fold increase due to GSK983, IFI6 mRNA (W12 cells; W12 cells, 100 nM, 48 h): 7.3 fold | Fold increase due to GSK983, IFIT1 mRNA (W12 cells; W12 cells, 100 nM, 48 h): 5.5 fold | Fold increase due to GSK983, IL6 mRNA (W12 cells; W12 cells, 100 nM, 48 h): 10.2 fold | Fold increase due to GSK983, IL8 mRNA (W12 cells; W12 cells, 100 nM, 48 h): 2.3 fold | Fold increase due to GSK983, ISG15 mRNA (W12 cells; W12 cells, 100 nM, 48 h): 9.3 fold | Fold increase due to GSK983, LIFR mRNA (W12 cells; W12 cells, 100 nM, 48 h): 2.2 fold | Fold increase due to GSK983, LRP1 mRNA (W12 cells; W12 cells, 100 nM, 48 h): 3.5 fold | Fold increase due to GSK983, NR1H3 mRNA (W12 cells; W12 cells, 100 nM, 48 h): 2.7 fold | Fold increase due to GSK983, OAS1 mRNA (W12 cells; W12 cells, 100 nM, 48 h): 5.0 fold | Fold increase due to GSK983, OAS2 mRNA (W12 cells; W12 cells, 100 nM, 48 h): 2.9 fold | Fold increase due to GSK983, OASL mRNA (W12 cells; W12 cells, 100 nM, 48 h): 10.9 fold | Fold increase due to GSK983, SNAP25 mRNA (W12 cells; W12 cells, 100 nM, 48 h): 4.7 fold | Fold increase due to GSK983, TLR5 mRNA (W12 cells; W12 cells, 100 nM, 48 h): 3.1 fold | Fold increase due to GSK983, TNFSF10 mRNA (W12 cells; W12 cells, 100 nM, 48 h): 8.4 fold | Fold increase due to GSK983, IFI16 mRNA (W12 cells; [5]): 1.2 ^b fold | Fold increase due to GSK983, IRF3 mRNA (W12 cells; [5]): 1.2 ^b fold | Number of genes of the Pathway Set with significant increases in expression (W12 cells; W12 cells, at both 10 and 100 nM, 546 genes): 22 genes | Expression of the three interferons (alpha, beta, and gamma), PKR and Mx1 (W12 cells; data not shown): not induced | Inhibition of growth of primary cell types (primary cells): None of the primary cell types tested was significantly inhibited; also recorded: does not impact the growth | EC50 (Molt4; Homo sapiens, MOLT-4, 72 h, read-out: K, growth, MTS): 0.013 ± 0.0013 µM | Imax, Growth, MTS (Molt4; Molt4, T lymphoblast, 72 h): 85 ± 2% | CC50 at 72 h [1]: 520 µM | Imax, Ratio, HPV DNA/MTS (episomal HPV-16 DNA; W12-20850): 90 ± 2% | K, Ratio, HPV DNA/MTS (episomal HPV-16 DNA; W12-20850): 4.9 ± 0.5 nM | EC50 (episomal HPV-16 DNA; read-out: K, DNA, hybrid capture, W12-20850, HPV type 16, 4 days): 0.0045 ± 0.0003 µM | CC50 at 72 h [2]: 55 µM | K, uninfected host cell growth, MTS (HFF cells; HFF, this experiment (Fig. 2), K ∼ CC50): 35,500 nM | Growth of the uninfected HFF, as measured by MTS (HFF cells; at concentrations below one micromolar): not inhibited | CC50 [3]: 160 µM
